For data set [1], the system named is G-361. The data set is described as follows: Cytotoxicity against human G361 cells under dark condition measured after 72 hrs by MTT assay. The class given is functional, cell-based. As to conditions: G-361, 72 h. The gist of the method: (§1)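 Cells grown in phenol red-free DMEM with 10 % FBS, penicillin/streptomycin, 37 °C, 5 % CO₂. Compound added 24 h after plating and incubated 4 h. Irradiated cells received 414 nm LED light at 20 mW/cm², 10 J/cm², then were incubated 20 h or 68 h more. Dark plates were run in parallel without irradiation. MTT was added for 4 h, formazan dissolved in 10 % SDS, absorbance read at 570 nm. EC50 ± SD.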
On the technique in general: Tetrazolium assays rely on reduction of a dye to a coloured formazan, in cell work by metabolically active cells.

The subject of data set [2] is G-361. The data set is described as follows: Cytotoxicity against human G361 cells pretreated for 4 hrs followed by light irradiation of 10 J/cm2 at 414 nm measured after 68 hrs by MTT assay. It is filed as functional, cell-based. As to conditions: G-361, light or radiation study. The gist of the method:
as §1

Data set [3] can be described thus: Cytotoxicity against human BJ cells under dark condition measured after 72 hrs by MTT assay. The class given is toxicity, cell-based. The procedure, abridged:
as §1

As a reminder, the EC50 is the concentration giving half of the maximal effect. In the case of `CC1(C)C(/C=C/c2ccccc2)=Nc2ccc3ccccc3c21`, the concentration for a half-maximal effect (EC50) in data set [1] was determined as 6.5 µM; in data set [2] it was 2.8 µM.
In the case of `CC1(C)C(/C=C/c2ccc(F)c(C#N)c2)=Nc2ccc3ccccc3c21`, the 50% effective concentration (EC50) in data set [1] stood at 6.9 µM; in data set [2], 1.4 µM.
For `CN(C)c1ccc(/C=C/C2=Nc3ccc4ccccc4c3C2(C)C)cc1`, the concentration giving a half-maximal response (EC50) in data set [1] and in data set [2] was over 10 µM throughout.
As for `CC1(C)C(/C=C/c2cccc(C(F)(F)F)c2)=Nc2ccc3ccccc3c21`, the half-maximal effective concentration (EC50) in data set [1] is 7.6 µM; in data set [2] it was 1.3 µM. Further, the EC50 at 72 h in data set [3] was over 10 µM.
Take `CC1(C)C(/C=C/c2cccc([N+](=O)[O-])c2)=Nc2ccc3ccccc3c21`: the concentration giving a half-maximal response (EC50) came to 2.9 µM in data set [1] and 0.4 µM in data set [2]. In addition, in data set [3], the EC50 at 72 h is 5 µM.
Taken in the same sequence, the figures for `CC1(C)C(/C=C/c2ccc(C#N)c(F)c2)=Nc2ccc3ccccc3c21` were 6.2 µM, 0.6 µM and 7.2 µM.
Taken in the same sequence, the figures for `CC1(C)C(/C=C/c2ccc(C#N)cc2)=Nc2ccc3ccccc3c21` were 5.1 µM, 0.5 µM and 6.7 µM.
With `CC1(C)C(/C=C/c2ccc(F)cc2)=Nc2ccc3ccccc3c21`, the EC50 in data set [1] amounted to 7.3 µM; in data set [2] it was 4.1 µM.
Consider `CC1(C)C(/C=C/c2cccc(C#N)c2)=Nc2ccc3ccccc3c21`, for which the EC50 in data set [1] worked out at 3.7 µM; in data set [2], 0.9 µM.
With `CC1(C)C(/C=C/c2ccc(Cl)c([N+](=O)[O-])c2)=Nc2ccc3ccccc3c21`, the half-maximal effective concentration (EC50) in data set [1] worked out at 7.2 µM; in data set [2], 0.3 µM. This compound registered an EC50 at 72 h in data set [3] of over 10 µM.
On to `CC1(C)C(/C=C/c2cc([N+](=O)[O-])ccc2Cl)=Nc2ccc3ccccc3c21`, for which the 50% effective concentration (EC50) is over 10 µM in data set [1] and 7.9 µM in data set [2].
Consider `CC1(C)C(/C=C/c2ccccc2[N+](=O)[O-])=Nc2ccc3ccccc3c21`, for which the EC50 in data set [1] worked out at 7.8 µM; in data set [2], 1.1 µM. Also, the EC50 at 72 h in data set [3] was over 10 µM.
Taken in the same sequence, the figures for `CC1(C)C(/C=C/c2ccc(Br)cc2)=Nc2ccc3ccccc3c21` were 7.6 µM, 1.3 µM and over 10 µM.
Turning to `CC1(C)C(/C=C/c2ccc([N+](=O)[O-])cc2)=Nc2ccc3ccccc3c21`, the results for the EC50 in data set [1] and in data set [2] were 5.7 µM and 0.8 µM, respectively. The 50% effective concentration (EC50) at 72 h in data set [3] came to 6 µM.
Take `COc1ccc(/C=C/C2=Nc3ccc4ccccc4c3C2(C)C)cc1`: the results for the concentration for a half-maximal effect (EC50) in data set [1] and in data set [2] were 9.5 µM and 5.2 µM, respectively.
The like results for `CC1(C)C(/C=C/c2ccc(F)c([N+](=O)[O-])c2)=Nc2ccc3ccccc3c21` were, in that order, 7.9 µM and 1.8 µM.
Consider `CC1(C)C(/C=C/c2cc(C(F)(F)F)cc(C(F)(F)F)c2)=Nc2ccc3ccccc3c21`, for which the concentration for a half-maximal effect (EC50) is over 10 µM in data set [1] and 1.3 µM in data set [2]. For the same compound, the concentration for a half-maximal effect (EC50) at 72 h in data set [3] is over 10 µM.
As to `CC1(C)C(/C=C/c2ccc(C(F)(F)F)cc2)=Nc2ccc3ccccc3c21`, the half-maximal effective concentration (EC50) amounted to 4 µM in data set [1] and 0.9 µM in data set [2].
The like results for `CCN(CC)c1ccc(/C=C/C2=Nc3ccc4ccccc4c3C2(C)C)cc1` were, in that order, over 10 µM and over 10 µM.
In the case of `Cc1ccc(/C=C/C2=Nc3ccc4ccccc4c3C2(C)C)cc1[N+](=O)[O-]`, the 50% effective concentration (EC50) in data set [1] was 6.6 µM; in data set [2], 0.9 µM. The compound further came in with a 50% effective concentration (EC50) at 72 h in data set [3] of 8 µM.

The values are drawn from ChEMBL document CHEMBL6071149, “Synthesis and photo-induced anticancer activity of new 2-phenylethenyl-1H-benzo[e]indole dyes” (Eur J Med Chem, 2024).
